Test [1] is described as follows: Inhibition of NDM1 (unknown origin).
Test [2] deals with Escherichia coli. The test can be described thus: Synergistic anti-bacterial activity Escherichia coli E.cloni MP30-63 expressing blaNDM- gene assessed as decrease in meropenem MIC at 500 uM. The format is functional.
Test [3] deals with Escherichia coli. Kind of test: Synergistic anti-bacterial activity Escherichia coli E.cloni MP30-57 expressing blaVIM- gene assessed as decrease in meropenem MIC at 500 uM. The format is functional.
Test [4] has as its system Escherichia coli. Kind of test: Synergistic anti-bacterial activity Escherichia coli E.cloni MP30-63 expressing blaNDM- gene assessed as fold reduction in meropenem MIC at 500 uM. The format is functional.
For test [5], the system named is Escherichia coli. The test can be described thus: Synergistic anti-bacterial activity Escherichia coli E.cloni MP30-58 expressing blaIMP- gene assessed as decrease in meropenem MIC at 500 uM. Format: functional.
Test [6] concerns Escherichia coli. The test can be described thus: Synergistic anti-bacterial activity Escherichia coli E.cloni MP30-57 expressing blaVIM- gene assessed as fold reduction in meropenem MIC at 500 uM. The format is functional.
Test [7] has as its system Escherichia coli. Kind of test: Synergistic anti-bacterial activity Escherichia coli E.cloni MP30-58 expressing blaIMP- gene assessed as fold reduction in meropenem MIC at 500 uM. Format: functional.
Test [8] has as its system Escherichia coli. The test can be described thus: Anti-bacterial activity against Escherichia coli E.cloni MP30-57 expressing blaVIM- gene assessed as decrease in bacterial growth. The format is functional. An outline of the steps: (§1)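 Test compound held at a fixed 500 μM in E. coli producing the B1 metallo-β-lactamase (NDM-1, VIM-2 or IMP-26). Growth was checked with the compound alone and in combination with meropenem. Read-out was the meropenem MIC (mg/L) and its fold reduction.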

Test [9] deals with Escherichia coli. Kind of test: Anti-bacterial activity against Escherichia coli E.cloni MP30-58expressing blaIMP- gene assessed as decrease in bacterial growth. The format is functional. The method in brief:
as §1

Test [10] relates to Escherichia coli. The test can be described thus: Anti-bacterial activity against Escherichia coli E.cloni MP21-05 assessed as decrease in bacterial growth. The format is functional.
For test [11], the system named is Escherichia coli. Kind of test: Anti-bacterial activity against Escherichia coli E.cloni MP30-63 expressing blaNDM- gene assessed as decrease in bacterial growth. The format is functional. The method in brief: as §1

In brackets after ≈: the same amount, converted by molar mass. Some results are limits rather than exact numbers.

With `C[C@@H](CS)C(=O)N1CCC[C@H]1C(=O)O`, the IC50 in [1] was more than 500 µM. The compound `O=C(NCc1ccccc1)C(CS)C(F)(F)F` (racemic) gave an IC50 in test [1] of 20 µM. `O=C(O)C1CCN(C(=O)CC(S)C(F)(F)F)CC1` (configuration not stated) came in with an IC50 in test [1] of more than 300 µM.

In test [1], `O=C(O)[C@@H]1CCCN1C(=O)C(CS)C(F)(F)F` (some centres not stated) had an IC50 of 37 µM. In other words, the double-digit micromolar range.

As for `O=C(O)C1CCN(C(=O)C(CS)C(F)(F)F)CC1` (configuration not stated), the MIC in [2] stood at 1 µg/mL; in test [3] it was 0.125 µg/mL; in test [5] it was 2 µg/mL. Further, the “fold change (FC)” value in test [4] came to 32. In [1], this compound had an IC50 of 2.2 µM. Compound `O=C(O)[C@H]1CCCCN1C(=O)CC(S)C(F)(F)F` (some centres not stated) yielded an IC50 in [1] of 145 µM.

On to `O=C(CC(S)C(F)(F)F)NCc1ccc(C(=O)O)cc1` (configuration not stated), for which the half-maximal inhibitory concentration (IC50) in test [1] was more than 300 µM. The same measure, in the same setting: for `O=C(CC(S)C(F)(F)F)NCc1ccccc1` (configuration not stated) the value was more than 300 µM; for `O=C(NCc1ccccc1)[C@@H](CS)C(F)(F)F`, 75 µM. For `O=C(O)[C@H]1CCCN1C(=O)[C@@H](CS)C(F)(F)F`, the MIC in [2] came out at 4 µg/mL; in test [3], 0.25 µg/mL; in test [5] it was 4 µg/mL. Further, the IC50 in test [1] turned out to be 0.3 µM. As to `O=C(CC(S)C(F)(F)F)Nc1ccc(C(=O)O)cc1` (configuration not stated), in test [1], the IC50 amounted to 5.6 µM.

In [1], `O=C(O)[C@H]1CCCN1C(=O)[C@H](CS)C(F)(F)F` gave an IC50 of 4.5 µM. This IC50 and that of the compound before are within 1.5-fold of each other.

The compound `C[C@@H](CS)C(=O)N1CCC[C@@H]1C(=O)O` returned an IC50 in test [1] of 64 µM. Regarding `O=C(CC(S)C(F)(F)F)Nc1ccccc1` (configuration not stated), in [1], the IC50 amounted to 22 µM. Regarding `O=C(O)[C@@H]1CCCN1C(=O)[C@@H](CS)C(F)(F)F`, the “fold change (FC)” value in test [6] and in test [7] was 8 each time. For the same compound, the MIC in [2] turned out to be 4 µg/mL; in test [3] it was 0.06 µg/mL; in test [5], 0.25 µg/mL. The compound further had an IC50 in test [1] of 6.1 µM.

Compound `O=C(Nc1ccccc1)C(CS)C(F)(F)F` (configuration not stated) returned an IC50 in test [1] of 3.4 µM. In other words, the single-digit micromolar range. Take `O=C(O)[C@@H]1CCCN1C(=O)[C@H](CS)C(F)(F)F`: in test [1], the IC50 is 60 µM. Take `O=C(O)[C@H]1CCCN1C(=O)CC(S)C(F)(F)F` (some centres not stated): in test [1], the IC50 is more than 300 µM. `O=C(O)c1ccc(CNC(=O)C(CS)C(F)(F)F)cc1` (configuration not stated) displayed an IC50 in [1] of 65 µM. In test [1], `O=C(O)[C@@H]1CCCN1C(=O)CC(S)C(F)(F)F` (some centres not stated) registered an IC50 of more than 300 µM. As for `O=C(O)[C@H]1CCCCN1C(=O)C(CS)C(F)(F)F` (some centres not stated), the MIC in test [2] is 0.5 µg/mL; in [3], 0.125 µg/mL; in test [5], 0.5 µg/mL. The “fold change (FC)” value in test [4] was determined as 32. In [1], this compound came in with an IC50 of 3.2 µM. The compound `O=C(NCc1ccccc1)[C@H](CS)C(F)(F)F` returned an IC50 in test [1] of 10 µM. On to `C[C@@H](O)[C@H]1C(=O)N2C(C(=O)O)=C(S[C@@H]3CN[C@H](C(=O)N(C)C)C3)[C@H](C)[C@H]12` [MEROPENEM], for which the MIC in test [8] was determined as 0.5 µg/mL (≈ 1.3 µM); in test [9] it was 2 µg/mL (≈ 5.22 µM); in [10], 0.03 µg/mL (≈ 0.0782 µM); in test [11] it was 32 µg/mL (≈ 83.4 µM).

Usually IC50 stands for the concentration needed to halve the response being measured. High values mean lower potency, low ones higher potency. A word on the MIC: it is the lowest concentration that inhibits growth of the organism.

Source of the values: ChEMBL document CHEMBL5505965 (Eur J Med Chem, 2024).
